Each structure is given as a SMILES string. Activity calls are given as the source filed them. The rule behind the calls is not given here.

As usually defined, the EC50 is the concentration giving half of the maximal effect.

Data set [1] relates to Mast cell. Kind of data set: Induction of Wistar rat peritoneal mast cell degradation assessed as concanavalin A-induced histamine release at 0.01 to 10 uM after 15 mins fluorometric assay. It counts as functional, cell-based. In outline:
(§1)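 Peritoneal mast cells at 5 × 10^4/mL in HEPES-buffered Tyrode stimulated with analogue plus 100 μg/mL concanavalin A for 15 min at 37 C. Supernatant histamine measured fluorometrically and expressed as percent of total cell histamine. Means ± SE of three independent experiments.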

The test system of data set [2] is Mast cell. Briefly: Induction of C57BL/6 mouse peritoneal mast cell degradation assessed as concanavalin A-induced histamine release at 0.01 to 10 uM after 15 mins fluorometric assay. It counts as functional, cell-based. In outline: (§2)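 Peritoneal mast cells at 5 × 10^4/mL in HEPES-buffered Tyrode stimulated with analogue plus 10 μg/mL concanavalin A for 15 min at 37 C. Supernatant histamine measured fluorometrically and expressed as percent of total cell histamine. Means ± SE of three independent experiments.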

The subject of data set [3] is Mast cell. Kind of data set: Induction of Wistar rat peritoneal mast cell degradation assessed as concanavalin A-induced histamine release after 15 mins fluorometric assay. It counts as functional, cell-based. As to conditions: 0.25 h. The procedure, abridged: as §1
Data set [4] relates to Mast cell. Kind of data set: Induction of C57BL/6 mouse peritoneal mast cell degradation assessed as concanavalin A-induced histamine release after 15 mins fluorometric assay. The format is functional, cell-based. As to conditions: C57BL/6, Mast cell, 0.25 h. In outline: as §2
Another data set deals with Mus musculus. Briefly: Increase in plasma histamine level in iv dosed C57BL/6 mouse after 2 mins by EIA. It counts as functional, organism-based. In outline: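 Mice injected i.v. with analogue in PBS with 0.1% BSA; blood taken 2 min after injection and plasma histamine measured by enzyme immunoassay. Means ± SE of three independent experiments.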
Data set [5] can be described thus: Cytotoxicity against concanavalin A-stimulated Wistar rat peritoneal mast cells assessed as LDH release at 50 uM. The format is cell-based. (In general: Release of lactate dehydrogenase indicates damage to the cell membrane.)

On to `CCCCCCCCCCCCCCCCCC(=O)OC[C@@H](O)COP(=O)(O)OC[C@H](NC)C(=O)O`, for which the outcome in the data set on Mast cell [1] and in the data set with Mast cell [2] was inactive. The EC50 with Mast cell [3] was more than 10000 nM.
With `CCCCCCCCCCCCCCCCCC(=O)OC[C@H](O)COP(=O)(O)OC[C@H](N)C(=O)O`, the EC50 with Mast cell [3] came out at 1000 nM; with Mast cell [4] it was 70 nM.
For `CCCCCCCCCCCCCCCCCC(=O)N(C)C[C@@H](O)COP(=O)(O)OC[C@H](N)C(=O)O`, the result with Mast cell [1] and in the data set with Mast cell [2] was inactive. In addition, in the data set on Mast cell [3], the EC50 amounted to 10000 nM.
On to `CCCCCCCCCCCCCCCCCC(=O)OCCOP(=O)(O)OC[C@H](N)C(=O)O`, for which the result in the data set on Mast cell [1] and with Mast cell [2] was inactive. The EC50 in the data set on Mast cell [3] was more than 10000 nM.
As for `CCCCCCCCCCCCCCCCCC(=O)OCCCCCOP(=O)(O)OC[C@H](N)C(=O)O`, the result in the data set with Mast cell [1] and with Mast cell [2] was inactive. Besides, the EC50 with Mast cell [3] is more than 10000 nM.
On to `CCCCCCCCCCCCCCCCCC(=O)NC[C@@H](O)COP(=O)(O)OC[C@H](N)C(=O)O`, for which the result in the data set with Mast cell [1] and in the data set with Mast cell [2] was inactive. Further, the EC50 with Mast cell [3] is 5000 nM.
Consider `CCCCCCCCCCCCCCCCCC(=O)OC[C@@H](O)COP(=O)(O)OC[C@H](N)C(=O)OC`, for which the outcome in the data set on Mast cell [1] and in the data set on Mast cell [2] was inactive. In addition, the EC50 with Mast cell [3] is more than 10000 nM.
Take `CCCCCCCCCCCCCCCCCC(=O)OCCCOP(=O)(O)OC[C@H](N)C(=O)O`: the EC50 in the data set with Mast cell [3] was determined as 500 nM; with Mast cell [4], 40 nM.
For the molecule `CCCCCCCCCCCCCCCC(=O)OC[C@@H](O)COP(=O)(O)O[C@H](C)[C@H](N)C(=O)O`, the values for the EC50 in the data set on Mast cell [3] and in the data set with Mast cell [4] were 40 nM and 20 nM, respectively. Besides, the outcome in the data set with Mus musculus was Active.
Regarding `CCCCCCCCCCCCCCCC(=O)OCCCOP(=O)(O)O[C@H](C)[C@H](N)C(=O)O`, the outcome with Mast cell [1] and in the data set with Mast cell [2] was Active. Moreover, the EC50 in the data set on Mast cell [3] was found to be 60 nM.
As for `CCCCCCCCCCCCCCCCCC(=O)OCCCCOP(=O)(O)OC[C@H](N)C(=O)O`, the result with Mast cell [1] and with Mast cell [2] was inactive. The EC50 with Mast cell [3] worked out at 5000 nM.
On to `CCCCCCCCCCCC(=O)OC[C@@H](O)COP(=O)([O-])OCC[N+](C)(C)C` [LYSOPHOSPHATIDYLCHOLINE], for which, in data set [5], the Activity result was “Toxic”.
On to `CCCCCCCCCCCCCCCCCC(=O)OC[C@@H](O)COP(=O)(O)O[C@@H]1CCN[C@H]1C(=O)O`, for which the outcome in the data set with Mast cell [1] and with Mast cell [2] was inactive. Besides, in the data set with Mast cell [3], the 50% effective concentration (EC50) was more than 10000 nM.
Take `CCCCCCCCCCCCCCCCCC(=O)OC[C@@H](O)COP(=O)(O)O[C@@H]1CN[C@@H](C(=O)O)C1`: the result in the data set on Mast cell [1] and with Mast cell [2] was inactive. In addition, the concentration giving a half-maximal response (EC50) in the data set on Mast cell [3] is more than 10000 nM.
`CCCCCCCCCCCC(=O)OC[C@@H](O)COP(=O)(O)O[C@H](C)[C@H](N)C(=O)O`: the EC50 is 150 nM with Mast cell [3] and 50 nM in the data set on Mast cell [4].
On to `CCCCCCCCCCCCCCCCCC(=O)O[C@H](C)COP(=O)(O)OC[C@H](N)C(=O)O`, for which the EC50 in the data set with Mast cell [3] was more than 10000 nM.
Take `CCCCCCCCCCCCCCCCCC(=O)OC[C@@H](COP(=O)(O)OC[C@H](N)C(=O)O)OC`: the EC50 in the data set on Mast cell [3] amounted to 5000 nM.
Turning to `CCCCCCCCCCCCCCCCCC(=O)OC[C@@H](O)COP(=O)(O)O[C@H]1CN[C@@H](C(=O)O)C1`, the result in the data set on Mast cell [1] and with Mast cell [2] was inactive. Moreover, the EC50 with Mast cell [3] is more than 10000 nM.
For the molecule `CCCCCCCCCCCCCCCCCC(=O)OC[C@H](COP(=O)(O)OC[C@H](N)C(=O)O)OC`, in the data set with Mast cell [3], the EC50 came out at 2000 nM.

Values taken from ChEMBL document CHEMBL1156051, “Synthesis and evaluation of lysophosphatidylserine analogues as inducers of mast cell degranulation. Potent activities of lysophosphatidylthreonine and its 2-deoxy derivative” (J Med Chem, 2009).
